Laboratory results as given in PubChem BioAssay AID809 (SRMLSC, 2007).
Active and inactive are the calls of the source.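 Rule for the calls: active = EC50 for reversing nicotinamide-shortened yeast lifespan at or below a set limit; inactive = EC50 above that limit.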

System: S. cerevisiae DeaD BB579, nicotinamide rescue growth, OD615 48 h
Experiment: rescue of nicotinamide-suppressed growth of yeast BB579, dose response, yeast lifespan extension project, S. cerevisiae (AID 809)
Method in brief: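 System: Saccharomyces cerevisiae DeaD strain BB579, log-phase cells | Buffer or medium: CSMM-D glucose restrictive medium | Timing: 4 h pre-incubation, 48 h exposure at 30 °C | Technique: OD615 absorbance | Evaluation: Culture growth as lifespan proxy | Compound: 0.078–10 µM compound, 0.5% DMSO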

SMILES | EC50
CC(C)c1noc2ncc(C(=O)c3cc(Cl)cc(Cl)c3O)cc12 | > 10 µM (inactive)
C/C=C/Cn1c(N2CCCCCC2)nc2c1c(=O)[nH]c(=O)n2C | > 10 µM (inactive)
CCOC(=O)/C(=C\c1cn(C)c2ccccc12)[N+](=O)[O-] | 3.11 µM
Cc1cc(C)c(S(=O)(=O)c2ccccc2)c(OC(=O)c2ccc(Cl)cc2Cl)n1 | 7.48 µM
O=C(NC(=S)Nc1nc2c(s1)CSc1ccccc1-2)c1ccccc1 | > 10 µM (inactive)
O=C(N/N=C/c1ccccc1)c1c(O)c2ccccc2[nH]c1=O | 0.58 µM
Cc1ccc(OCC(=O)c2c(O)c3ccccc3oc2=O)cc1C | 8.97 µM
O=C(NCc1ccc(Cl)cc1)c1ccccc1CCc1ccccc1 | 7.94 µM
COc1ccc(C(CNC(=O)c2cccc(Br)c2)N2CCCC2)cc1 (centres undefined) | > 10 µM (inactive)
COc1cc(/C=C/C(=O)c2c(O)cc(C)oc2=O)cc(OC)c1O | > 10 µM (inactive)
COc1ccc(C2CC23N=C(c2ccccc2)OC3=O)cc1 (centres undefined) | > 10 µM (inactive)
O=C(CCC1CCCC1)c1c(O)c2ccccc2oc1=O | > 10 µM (inactive)
COc1ccc(/C=C(/C(=O)c2ccc(Cl)cc2Cl)n2cncn2)cc1 | 8.48 µM
COc1ccc(CN2C(=O)/C(=C/c3ccncc3)SC2=S)cc1 | 6.07 µM
CCn1cc(C(=O)O)c(=O)c2ccc(C)nc21 | 3.62 µM
COn1c(SC2CCCCC2)nc2ccccc2c1=O | 1.14 µM
CC1C/C(=C\c2cccnc2)C(=O)/C(=C/c2cccnc2)C1 (centres undefined) | 4.26 µM
Cc1cc(C)c(S(=O)(=O)c2ccccc2)c(OC(=O)c2cc(F)c(F)cc2Cl)n1 | 7.24 µM
CC(C)(C)C1CCc2[nH]nc(C(=O)O)c2C1 (centres undefined) | 1.2 µM
Cc1ccc(C(=O)NNC(=S)NC(=O)c2ccc(Cl)cc2)cc1 | 6.78 µM
Fc1cccc2sc(Nc3nnc(-c4ccccc4)o3)nc12 | 3.02 µM
Cc1c(O)c(S(=O)c2ccccc2)c(=O)n(-c2ccccc2)c1-c1ccccc1 (centres undefined) | 4.32 µM

SMILES | EC50
Cc1cc(C)nc(SCc2cc(=O)c(OC(=O)c3ccco3)co2)n1 | > 10 µM (inactive)
CCN1C(=O)C(=Cc2ccc(C)s2)C(=O)N(CC)C1=S | 3.74 µM
O=C(Nc1cccnc1)c1c(O)c2cccc3c2n(c1=O)CC3 | 4.44 µM
COc1ccc(/C(O)=C/C(=O)C(=O)Nc2c(C)n(C)n(-c3ccccc3)c2=O)cc1 | 5.85 µM
CCOC(=O)C1=C(N)OC2=C(C(=O)CCC2)C1c1sccc1C (centres undefined) | 9.37 µM
CC(c1ccccc1)N1CCn2c(nc3cc(NC(=O)c4cccs4)ccc32)C1 (centres undefined) | 7.15 µM
CCCc1[nH]nc2c1C(c1ccc(Br)s1)C(C#N)=C(N)O2 (centres undefined) | 6.56 µM
CC(=O)Nc1nc(C)c(Oc2ccccc2)c(=O)[nH]1 | > 10 µM (inactive)
CCC1C/C(=C\c2cccnc2)C(=O)/C(=C/c2cccnc2)C1 (centres undefined) | 3.17 µM
CS(=O)(=O)c1nc(-c2ccco2)cc(C(F)(F)F)n1 | 4.01 µM
O=S(=O)(CCSc1ccccn1)c1nc2ccccc2s1 | 5.84 µM
CC(=NCCc1c(C)[nH]c2ccc(C)cc12)C1=C(O)CC(c2ccccc2)CC1=O (centres undefined) | 7.69 µM
O=C1/C(=N/n2cnnc2)c2ccccc2N1Cc1ccccc1 | 9.61 µM
O=c1[nH]c2ccccc2nc1Cc1ccccc1 | > 10 µM (inactive)
Cc1ccccc1Oc1cc(-n2ncc(Cl)c(Cl)c2=O)ncn1 | > 10 µM (inactive)
O=C1/C(=C\c2cccnc2)CN(Cc2ccccc2)C/C1=C\c1cccnc1 | 9.63 µM
COc1cccc(C(=O)Oc2cc(N)n(S(=O)(=O)c3ccc(C)cc3)n2)c1OC | 9.26 µM
COC(=O)c1cc(OC)c(OC)cc1NC(=S)Nc1cccc(C(C)=O)c1 | > 10 µM (inactive)
CNC(=S)NC1CC2CCCC(C1)N2Cc1ccco1 (centres undefined) | > 10 µM (inactive)
O=Cc1ccccc1OS(=O)(=O)c1ccccc1 | 9.56 µM
CCOc1cc(Br)c(Br)c(C=Nc2ccc(NC(C)=O)cc2)c1O | 5.03 µM
O=C(c1ccccc1)c1nc2ccccc2[nH]c1=O | > 10 µM (inactive)
